High-throughput results from PubChem.
In the library only some 29% were active in any assay of this set; here they are far more common.
CYP2C19 activ = human CYP2C19 activators, primary screen, biochemical, luminescence. Cytochrome P450 2C19 (Homo sapiens), P33261. recombinant CYP2C19, luciferin-H EGE luminescence; active compounds read high; 0 = fully inhibited enzyme, 1 = untreated enzyme. activation factor at 5 µM. 96,000 tested, under 10 active;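 active = activation factor of at least 2 at 5 µM in the primary screen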
Target sequence (P33261 whole entry, looked up): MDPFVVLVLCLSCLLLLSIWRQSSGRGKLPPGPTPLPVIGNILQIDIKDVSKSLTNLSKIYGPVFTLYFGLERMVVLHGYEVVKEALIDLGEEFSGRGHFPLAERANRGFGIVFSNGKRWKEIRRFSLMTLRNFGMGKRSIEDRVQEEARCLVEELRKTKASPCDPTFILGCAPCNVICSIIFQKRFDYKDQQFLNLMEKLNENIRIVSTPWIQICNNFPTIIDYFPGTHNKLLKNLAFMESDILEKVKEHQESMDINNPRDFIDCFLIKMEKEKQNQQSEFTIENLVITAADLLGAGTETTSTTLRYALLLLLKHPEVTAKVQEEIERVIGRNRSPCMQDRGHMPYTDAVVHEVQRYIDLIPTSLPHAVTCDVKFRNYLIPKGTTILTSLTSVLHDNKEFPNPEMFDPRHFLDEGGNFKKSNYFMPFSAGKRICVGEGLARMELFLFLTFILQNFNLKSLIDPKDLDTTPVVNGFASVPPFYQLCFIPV
CYP2C9 inh = blockers of cytochrome P450 2C9 activity – biochemical, luminescence, ADME assay, primary screen. CYP2C9 Supersomes, luciferin-H conversion. inhibition, % at 5 µM. 96,000 compounds, 20% hits. AID 777, 2007;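 active = blocking of liver enzyme CYP2C9 beyond about 50% at 5 µM, limit read from the data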
CYP2C9 act = human CYP2C9 activators, primary screen, biochemical, luminescence | 96,000 compounds, 1.4% hits | AID 1024, 2008 | Cytochrome P450 2C9 (Homo sapiens), P11712 | recombinant CYP2C9, luciferin-H conversion; active compounds read high; factor 1 = untreated enzyme, 0 = blocked | activation factor at 5 µM;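 active = activation factor of 2 or more for CYP2C9 at a 5 µM dose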
Ecoli WT expand = growth inhibitors of wild-type E. coli, primary screen, strain BW25113, expanded library, OD600; OD600 absorbance; growth inhibition, % at 100 µM; 98,000 compounds, 0.15% hits; AID 710, 2007;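 active = growth inhibition above about 50% at one test dose, limit read from the data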;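 also: growth measured after 20 h incubation at 37 °C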
Ecoli tolC = growth inhibitors of E. coli tolC mutant, primary screen, strain BW25113 ΔtolC::kan, 384-well; OD615; 65,000 compounds, 2.2% hits; growth inhibition, % at 10 µM (by protocol); AID 573, 2007;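 active = growth inhibition at or above a cutoff equal to the mean over every tested compound plus 3 SD, cut at about 60% in these data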;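 also: growth measured after 20 h incubation at 37 °C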
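Test system: E. coli BW25113 ΔtolC::kan bacteria; incubation: 37 °C, 20 h exposure; medium: LB broth supplemented with 50 µg/mL kanamycin; read-out basis: percent growth inhibition; signal: A615 absorbance measurement; compound: 10 µM final, single dose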
CYP2C19 inh = blockers of cytochrome P450 2C19 activity – biochemical, luminescence, ADME assay, primary screen; P33261; CYP2C19 Supersomes, luciferin-H EGE luminescence, 30 min; inhibition, % at 5 µM; 96,000 compounds, 21% hits; AID 778, 2007;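 active = CYP2C19 inhibition above a set limit at 5 µM in the primary screen, cut at about 50% in these data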
A number is an active result.

For Cc1cccc(C(=O)Nc2ccc(O)cc2)c1 the results were Ecoli WT expand inactive and Ecoli tolC inactive.
`Cc1ccc2cccc(Oc3cnccn3)c2n1` gave CYP2C19 activ inactive, CYP2C9 inh inactive, CYP2C9 act inactive, Ecoli WT expand inactive, Ecoli tolC inactive and CYP2C19 inh inactive.
`CC1(C)Cc2c(C#N)c(SCC(=O)c3ccccc3)nc(N3CCOCC3)c2CS1` gave CYP2C19 activ inactive, CYP2C9 inh 98.4, CYP2C9 act inactive, Ecoli WT expand inactive, Ecoli tolC inactive and CYP2C19 inh 81.2.
Screening COc1cccc(C2CC(c3ccccc3Cl)Nc3nc(N)nn32)c1 (stereo not given) returned Ecoli tolC inactive.
Cc1sc2nc(SCC(=O)NCc3ccco3)n(CCc3ccccc3)c(=O)c2c1C was read as CYP2C19 activ inactive, CYP2C9 inh 65, CYP2C9 act inactive, Ecoli WT expand inactive, Ecoli tolC inactive and CYP2C19 inh inactive.
For CCOCCc1nnc(NC(=O)c2ccc(OC)c(OC)c2)s1 the results were CYP2C19 activ inactive, CYP2C9 inh inactive, CYP2C9 act inactive, Ecoli WT expand inactive, Ecoli tolC inactive and CYP2C19 inh inactive.
Screening O=Nc1c(O)n(Cc2ccc(Cl)cc2Cl)c2ccccc12 returned CYP2C19 activ inactive, CYP2C9 inh 60, CYP2C9 act inactive, Ecoli WT expand inactive and CYP2C19 inh inactive.
For Brc1cnc(N2CCOCC2)nc1N1CCCCC1 the results were CYP2C19 activ inactive, CYP2C9 inh inactive, CYP2C9 act inactive, Ecoli WT expand inactive, Ecoli tolC inactive and CYP2C19 inh 58.
O=C(N/N=C/c1c[nH]c2ccc(Br)cc12)c1ccn(Cc2ccc(Cl)cc2)n1 was read as CYP2C19 activ inactive, CYP2C9 inh inactive, CYP2C9 act inactive, Ecoli WT expand inactive and CYP2C19 inh inactive.
`CCC(Sc1nc2n[nH]c(C)c2c(=N)n1-c1cccc(Cl)c1)C(=O)NCCOC` (stereo not given) gave CYP2C19 activ inactive, CYP2C9 inh 65, CYP2C9 act inactive, Ecoli WT expand inactive, Ecoli tolC inactive and CYP2C19 inh inactive.
COc1cc(C(=O)N2CCC(n3cnc4cc(F)ccc43)CC2)cc(OC)c1OC was read as CYP2C19 activ inactive, CYP2C9 inh inactive, CYP2C9 act inactive, Ecoli WT expand inactive, Ecoli tolC inactive and CYP2C19 inh inactive.
Screening O=C1CC(c2ccccc2)CN1Cc1ccccc1 (stereo not given) returned CYP2C19 activ inactive, CYP2C9 inh inactive, CYP2C9 act inactive, Ecoli WT expand inactive, Ecoli tolC inactive and CYP2C19 inh 93.
`Cc1n[nH]c(C)c1C(=O)CC1(O)C(=O)N(CCc2ccccc2)c2ccc(Br)cc21` (stereo not given) gave CYP2C19 activ inactive, CYP2C9 inh 66.2, CYP2C9 act inactive, Ecoli WT expand inactive and CYP2C19 inh 55.7.
Screening CC(=Nc1ccc(C)c(C)c1)C1=C(O)CSC1=O returned CYP2C19 activ inactive, CYP2C9 inh inactive, CYP2C9 act inactive, Ecoli WT expand inactive, Ecoli tolC inactive and CYP2C19 inh 65.
Screening CCOC(=O)C(C)Sc1ncc(OC)c(=O)[nH]1 (stereo not given) returned CYP2C19 activ inactive, CYP2C9 inh inactive, CYP2C9 act inactive, Ecoli WT expand inactive and CYP2C19 inh inactive.
For CC(C)c1nc2ccccc2n1CCC(=O)O the results were CYP2C19 activ inactive, CYP2C9 inh inactive, CYP2C9 act inactive, Ecoli WT expand inactive and CYP2C19 inh inactive.
`COc1ccc(NC(C)=O)cc1NC(=O)CN1CCN(CC(=O)Nc2ccccc2Cl)CC1` gave CYP2C19 activ inactive, CYP2C9 inh inactive, CYP2C9 act inactive, Ecoli WT expand inactive, Ecoli tolC inactive and CYP2C19 inh inactive.
For O=C(CCC1CCCC1)N1CCN(C2CCCC2)CC1 the results were CYP2C19 activ inactive, CYP2C9 inh inactive, CYP2C9 act inactive, Ecoli WT expand inactive, Ecoli tolC inactive and CYP2C19 inh 73.4.
For COc1ccc(CCNC(=O)CCS(=O)(=O)c2ccc(C)cc2)cc1OC the results were CYP2C19 activ inactive, CYP2C9 inh inactive, CYP2C9 act inactive, Ecoli WT expand inactive and CYP2C19 inh inactive.
For Cc1oc2c(CN3CCOCC3)c(O)ccc2c(=O)c1-c1ccc(Br)cc1 the results were CYP2C19 activ inactive, CYP2C9 inh 54, CYP2C9 act inactive, Ecoli WT expand inactive, Ecoli tolC 99 and CYP2C19 inh inactive.
Cc1cccc(C(=O)CC(=O)c2cc(Cl)ccc2O)c1 was read as CYP2C19 activ inactive, CYP2C9 inh 79.0, CYP2C9 act inactive, Ecoli WT expand inactive and CYP2C19 inh inactive.
For O=C(COC(=O)c1cccc(S(=O)(=O)N2CCOCC2)c1)Nc1nc(-c2ccccc2Cl)cs1 the results were CYP2C19 activ inactive, CYP2C9 inh 74, CYP2C9 act inactive, Ecoli WT expand inactive and CYP2C19 inh 67.
`Cc1c(CCO)c(=O)[nH]n1C(=O)c1ccc(F)cc1` gave CYP2C19 activ inactive, CYP2C9 inh 74, CYP2C9 act inactive, Ecoli WT expand inactive and CYP2C19 inh inactive.
Screening CCn1c(=O)c(C(=O)CN(C)Cc2cccc(OC)c2OC)c(N)n(Cc2ccccc2)c1=O returned CYP2C19 activ inactive, CYP2C9 inh inactive, CYP2C9 act inactive, Ecoli WT expand inactive and CYP2C19 inh 67.4.
`Cc1ccc(S(=O)(=O)N2CCCC2C(=O)Nc2nc3ccccc3s2)cc1` (stereo not given) gave CYP2C19 activ inactive, CYP2C9 inh 86, CYP2C9 act inactive, Ecoli WT expand inactive, Ecoli tolC inactive and CYP2C19 inh 97.
O=C(OCc1ccccc1)c1ccc(Br)o1 was read as CYP2C19 activ inactive, CYP2C9 inh inactive, CYP2C9 act inactive, Ecoli WT expand inactive, Ecoli tolC inactive and CYP2C19 inh inactive.
`CC(Oc1ccccc1)C(=O)NC1CC(C)(C)NC(C)(C)C1` (stereo not given) gave CYP2C19 activ inactive, CYP2C9 inh inactive, CYP2C9 act inactive, Ecoli WT expand inactive, Ecoli tolC inactive and CYP2C19 inh inactive.
Screening C=CCOC(=O)CN1C(=O)c2ccccc2C1=O returned CYP2C19 activ inactive, CYP2C9 inh inactive, CYP2C9 act inactive, Ecoli WT expand inactive, Ecoli tolC inactive and CYP2C19 inh 61.1.
